From ChEMBL document CHEMBL4808163, “Benzothiazolyl and Benzoxazolyl Hydrazones Function as Zinc Metallochaperones to Reactivate Mutant p53” (J Med Chem, 2021)
Activity calls are given as the source filed them. The calls are words filed in the database; no cut-off is given here.

Experiments:
[1] = Ratio of EC50 for test compound to EC50 for ZMC1 for growth inhibition of human TOV-112D cells harbouring p53 R175H mutant incubated for 3 days by MTS assay; format: functional, TOV112D; conditions: time 3 day
TOV112D [2] = assay: Anticancer activity against human TOV112D cells harbouring p53 R175H mutant xenografted NCr nu/nu mouse assessed as tumor growth inhibition at 5.73 mg/kg, ip relative to control; format: functional; conditions: read-out: TGI
How it was run: (§1)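 Tumors (five per group) were grown to 50 mm³, then the compound was given ip daily. Dimensions were measured every other day, with volume = L × W² × π/6. Significance was tested by Student's t test.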

NCI-H1299 [3] = assay: Induction of ROS production in human H1299 cells at 0.75 uM incubated for 24 hrs by CellRox green based fluorescence flow cytometry relative to ZMC1; format: functional
[4] = Induction of Zinc-dependent p53 R175H mutant refolding by assessing wild type conformation
How it was run: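 Cells grown on coverslips and treated, fixed in 4% paraformaldehyde 10 min, permeabilized in 0.5% Triton X-100 5 min. Stained overnight with conformation-specific antibodies PAB1620 (1:50, wild-type fold) and PAB240 (1:400, misfolded/unfolded), then goat anti-mouse IgG secondary for 40 min.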

TOV112D [5] = assay: Growth inhibition of human TOV112D cells harbouring p53 R175H mutant incubated for 3 days by MTS assay; format: functional, cell-based; conditions: 72 h
hERG (KCNH2) = hERG (KCNH2) (Homo sapiens, UniProt Q12809); assay: Displacement of [3H]-dofetilide from human recombinant ERG at 10 uM relative to control; conditions: probe [3H]-dofetilide
Sequence of hERG (KCNH2) (Q12809 whole entry): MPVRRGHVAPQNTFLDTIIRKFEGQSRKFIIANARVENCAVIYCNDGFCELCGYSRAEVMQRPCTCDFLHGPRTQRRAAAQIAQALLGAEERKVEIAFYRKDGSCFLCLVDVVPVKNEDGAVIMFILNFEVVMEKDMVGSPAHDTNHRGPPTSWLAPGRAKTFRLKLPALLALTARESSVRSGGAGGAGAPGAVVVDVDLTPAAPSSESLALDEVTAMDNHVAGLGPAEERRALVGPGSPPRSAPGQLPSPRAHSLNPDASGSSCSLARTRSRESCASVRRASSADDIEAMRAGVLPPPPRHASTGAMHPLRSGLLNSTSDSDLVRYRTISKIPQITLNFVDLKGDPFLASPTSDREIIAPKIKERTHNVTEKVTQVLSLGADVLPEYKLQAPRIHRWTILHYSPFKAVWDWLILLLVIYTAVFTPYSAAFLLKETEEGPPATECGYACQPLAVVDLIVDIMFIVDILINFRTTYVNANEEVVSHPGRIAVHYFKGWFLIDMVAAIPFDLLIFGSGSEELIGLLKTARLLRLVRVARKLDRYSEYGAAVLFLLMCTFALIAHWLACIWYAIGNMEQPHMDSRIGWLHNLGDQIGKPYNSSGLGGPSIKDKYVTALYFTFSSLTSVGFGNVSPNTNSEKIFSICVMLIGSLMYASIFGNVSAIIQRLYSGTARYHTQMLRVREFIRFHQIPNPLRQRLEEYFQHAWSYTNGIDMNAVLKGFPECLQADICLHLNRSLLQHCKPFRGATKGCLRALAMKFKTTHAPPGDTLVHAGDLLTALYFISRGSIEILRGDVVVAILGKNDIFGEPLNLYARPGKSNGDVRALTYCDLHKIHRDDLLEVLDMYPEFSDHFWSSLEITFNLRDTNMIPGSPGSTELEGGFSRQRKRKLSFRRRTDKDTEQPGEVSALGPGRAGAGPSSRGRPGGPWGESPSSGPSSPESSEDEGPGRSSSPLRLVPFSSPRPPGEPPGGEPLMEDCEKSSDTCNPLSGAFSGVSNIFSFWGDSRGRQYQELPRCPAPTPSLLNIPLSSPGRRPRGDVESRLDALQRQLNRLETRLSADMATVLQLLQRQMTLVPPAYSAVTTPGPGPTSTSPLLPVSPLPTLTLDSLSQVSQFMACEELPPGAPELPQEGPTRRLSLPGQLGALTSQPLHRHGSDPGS

[6] = target: Sodium-dependent noradrenaline transporter (Homo sapiens, UniProt P23975); assay: Displacement of [3H]nisoxetine from recombinant human norepinephrine transporter at 10 uM incubated for 120 mins by radiometric scintillation analysis relative to control; format: ADME; conditions: probe [3H]nisoxetine
Sequence of Sodium-dependent noradrenaline transporter (P23975 whole entry): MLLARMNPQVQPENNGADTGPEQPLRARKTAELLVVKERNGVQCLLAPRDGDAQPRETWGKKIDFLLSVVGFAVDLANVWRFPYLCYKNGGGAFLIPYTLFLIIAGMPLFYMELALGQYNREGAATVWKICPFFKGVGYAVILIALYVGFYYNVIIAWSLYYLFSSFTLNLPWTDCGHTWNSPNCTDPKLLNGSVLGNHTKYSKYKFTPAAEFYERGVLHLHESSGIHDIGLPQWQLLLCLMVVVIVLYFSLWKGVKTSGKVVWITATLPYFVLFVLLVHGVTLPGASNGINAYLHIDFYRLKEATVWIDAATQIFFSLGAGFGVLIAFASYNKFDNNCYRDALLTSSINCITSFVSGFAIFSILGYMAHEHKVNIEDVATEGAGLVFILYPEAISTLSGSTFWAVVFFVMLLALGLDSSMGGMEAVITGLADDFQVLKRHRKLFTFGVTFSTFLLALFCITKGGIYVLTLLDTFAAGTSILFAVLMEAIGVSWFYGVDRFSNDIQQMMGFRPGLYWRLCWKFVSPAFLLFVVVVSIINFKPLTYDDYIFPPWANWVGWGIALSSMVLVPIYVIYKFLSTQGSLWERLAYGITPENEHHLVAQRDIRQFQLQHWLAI

[7] = target: 5-hydroxytryptamine receptor 2A (Homo sapiens, UniProt P28223); assay: Displacement of [125I]+/-DOI from human recombinant 5-HT2A receptor at 10 uM after 60 mins by scintillation counting analysis relative to control; conditions: recombinant human 5-HT2A receptor, probe [125I]+/-DOI
Sequence of 5-hydroxytryptamine receptor 2A (P28223 whole entry): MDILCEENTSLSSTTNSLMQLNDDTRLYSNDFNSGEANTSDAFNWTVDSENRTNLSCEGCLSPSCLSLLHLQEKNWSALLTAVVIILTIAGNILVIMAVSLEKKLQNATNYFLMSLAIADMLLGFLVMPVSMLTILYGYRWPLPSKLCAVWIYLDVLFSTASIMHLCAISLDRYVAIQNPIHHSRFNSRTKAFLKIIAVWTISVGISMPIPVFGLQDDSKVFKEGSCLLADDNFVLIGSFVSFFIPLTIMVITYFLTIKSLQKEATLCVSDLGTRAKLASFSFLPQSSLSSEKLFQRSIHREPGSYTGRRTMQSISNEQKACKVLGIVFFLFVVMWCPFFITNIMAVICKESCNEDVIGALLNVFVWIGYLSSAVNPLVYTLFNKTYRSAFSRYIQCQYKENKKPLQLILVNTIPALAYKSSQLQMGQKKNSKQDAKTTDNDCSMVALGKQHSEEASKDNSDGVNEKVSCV

Mu-type opioid receptor = Mu-type opioid receptor (Homo sapiens, UniProt P35372); assay: Displacement of [3H]DAMGO from human recombinant mu receptor at 10 uM after 120 mins by scintillation counting analysis relative to control; conditions: probe [3H]DAMGO
Sequence of Mu-type opioid receptor (P35372 whole entry): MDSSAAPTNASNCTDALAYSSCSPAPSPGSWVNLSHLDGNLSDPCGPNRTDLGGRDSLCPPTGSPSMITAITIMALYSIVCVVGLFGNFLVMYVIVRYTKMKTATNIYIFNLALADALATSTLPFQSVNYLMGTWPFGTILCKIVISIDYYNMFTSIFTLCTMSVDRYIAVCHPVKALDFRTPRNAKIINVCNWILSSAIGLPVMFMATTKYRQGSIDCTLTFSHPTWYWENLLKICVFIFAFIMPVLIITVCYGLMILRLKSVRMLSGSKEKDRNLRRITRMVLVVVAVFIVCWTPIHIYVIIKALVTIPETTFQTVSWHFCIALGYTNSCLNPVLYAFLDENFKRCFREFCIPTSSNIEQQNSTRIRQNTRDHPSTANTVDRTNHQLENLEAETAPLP

[8] = Binding affinity to Zn(II)+ incubated for 60 mins using FluoZin-3 by fuorescence assay
Sodium channel site 2 = assay: Displacement of [3H]batrachotoxinin from rat Sodium channel site 2 at 10 uM incubated for 60 mins by radiometric scintillation analysis relative to control; conditions: rat sodium channel site 2, probe [3H]batrachotoxinin
[9] = Apparent permeability in human Caco-2 cells at 5 uM measured up to 90 mins by LC-MS/MS analysis; format: ADME, cell-based
[10] = Binding affinity to Zn(II)+ incubated for 60 mins using RhodZin-3 by fuorescence assay
NCI-H460 = assay: Cytotoxicity against human NCI-H460 cells harbouring p53 wild type; format: functional, cell-based
How it was run: (§2)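 5000 cells/well seeded; serial compound dilutions added next day at about 50% confluence. Growth read by MTS or Calcein AM after 3 days. Three independent experiments, each in triplicate; significance by Student's t test.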

NCI-H1299 [11] = assay: Cytotoxicity against p53-null human H1299 cells; format: functional, cell-based; how it was run: as §2
TOV112D [12] = assay: Anticancer activity against human TOV112D cells harbouring p53 R175H mutant xenografted NCr nu/nu mouse assessed as tumor growth inhibition at 5 mg/kg, ip relative to control; format: functional; conditions: read-out: TGI; how it was run: as §1
[13] = Toxicity in NCr nu/nu mouse assessed as change in body weight loss up to 30 mg/kg, ip; format: organism-based; conditions: in vivo
How it was run: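 NCr nu/nu mice, 8–12 weeks old, 5 per dose, given a single intraperitoneal injection for acute maximum tolerated dose testing. Health, behavior and body weight monitored afterward.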

MDA-MB-468 = assay: Anticancer activity against human MDA-MB-468 cells harbouring p53 R273H mutant xenografted NCr nu/nu mouse assessed as tumor growth inhibition at 5.73 mg/kg, ip relative to control; format: functional, organism-based
How it was run: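 MDA-MB-468 xenografts (6 × 10⁶ cells/site) in NCr nu/nu nude mice, five tumors per group, grown to 50 mm³, then dosed ip daily. Tumor length and width measured every other day; volume = L × W² × π/6. Growth versus control compared by Student's t test.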

C/C(=N\Nc1nc2ccccc2o1)c1cc(OCCN(C)C)ccn1
Ratio EC50 [1]: 5.6
inhibition in vivo at 5.73 mg/kg (TOV112D [2]): 56%
Ratio (NCI-H1299 [3]): 1.4
Activity [4]: Active
EC50 (TOV112D [5]): 53 nM
inhibition at 10 µM (hERG (KCNH2)): 51%
inhibition at 2 h, 10 µM [6]: -25%
inhibition at 1 h, 10 µM [7]: 32%
inhibition at 2 h, 10 µM (Mu-type opioid receptor): 0%
Kd [8]: 47 nM
inhibition at 1 h, 10 µM (Sodium channel site 2): 21%

C/C(=N\NC(=S)N(C)C)c1ccccn1
Ratio EC50 [1]: 0.2
Ratio (NCI-H1299 [3]): 1.3
Activity [4]: Active
EC50 (TOV112D [5]): 1 nM
Papp at […], 5 µM [9]: 7.3 ×10⁻⁶ cm/s
Kd ([10]; read-out: Kd): 25.6 nM

C/C(=N\Nc1nc2ccccc2s1)c1cc(N(C)C)ccn1
Activity [4]: Active
EC50 (TOV112D [5]): 48 nM

C/C(=N\NC(=S)N1CCC1)c1cc(N(C)C)ccn1
Activity [4]: inactive
EC50 (TOV112D [5]): 8 nM

C/C(=N\Nc1nc2ccccc2s1)c1cc(OCCO)ccn1
Ratio (NCI-H1299 [3]): 2.8
Activity [4]: inactive
Kd [8]: 22 nM

C/C(=N\Nc1nc2ccccc2n1C)c1ccccn1
Activity [4]: Active
EC50 (TOV112D [5]): 4 nM
inhibition at 10 µM (hERG (KCNH2)): 86%
inhibition at 2 h, 10 µM [6]: 61%
inhibition at 1 h, 10 µM [7]: 46%
inhibition at 2 h, 10 µM (Mu-type opioid receptor): 48%
inhibition at 1 h, 10 µM (Sodium channel site 2): 7%

COC/C(=N\Nc1nc2ccccc2s1)c1ccccn1
Ratio (NCI-H1299 [3]): 0.9
Activity [4]: Active
Kd [8]: 197 nM

COCCOc1ccc2nc(N/N=C(\C)c3ccccn3)sc2c1
Ratio (NCI-H1299 [3]): 2.4
Activity [4]: Active
Kd ([10]; read-out: Kd): 386 nM
Kd [8]: 81 nM

C/C(=N\Nc1nc2ccccc2n1CCN(C)C)c1ccccn1
Ratio EC50 [1]: 5.2
Ratio (NCI-H1299 [3]): 1.6
Activity [4]: Active
EC50 (TOV112D [5]): 42 nM
Kd [8]: 61 nM

C/C(=N\NC(=S)NC1CCN(c2ccccn2)CC1)c1ccccn1
Activity [4]: inactive
Kd [10]: Not Active

C/C(=N\Nc1nc2ccccc2s1)c1cc(OCCN(C)C)ccn1
Ratio (NCI-H1299 [3]): 2.5
Activity [4]: Active
inhibition at 10 µM (hERG (KCNH2)): 95%
inhibition at 2 h, 10 µM [6]: 82%
inhibition at 1 h, 10 µM [7]: 76%
inhibition at 2 h, 10 µM (Mu-type opioid receptor): 48%
Kd [8]: 55 nM
inhibition at 1 h, 10 µM (Sodium channel site 2): 36%

CS/C(=N\N=C(/C)c1ccccn1)N1CCC1
Activity [4]: inactive
Kd [10]: Not Active

C/C(=N\Nc1nccn1C)c1ccccn1
Ratio EC50 [1]: 47.1
inhibition in vivo at 5.73 mg/kg (TOV112D [2]): 57%
Ratio (NCI-H1299 [3]): 0.9
Activity [4]: Active
EC50 (TOV112D [5]): 445 nM
inhibition at 10 µM (hERG (KCNH2)): 7%
inhibition at 2 h, 10 µM [6]: 4%
inhibition at 1 h, 10 µM [7]: 11%
inhibition at 2 h, 10 µM (Mu-type opioid receptor): -2%
Kd [8]: 408 nM
inhibition at 1 h, 10 µM (Sodium channel site 2): 23%

C/C(=N\Nc1nc2ccccc2n1CCN1CCOCC1)c1ccccn1
inhibition in vivo at 5.73 mg/kg (TOV112D [2]): 59%
Activity [4]: Active
EC50 (TOV112D [5]): 51 nM
inhibition at 10 µM (hERG (KCNH2)): 76%
inhibition at 2 h, 10 µM [6]: -7%
inhibition at 1 h, 10 µM [7]: 100%
Kd [8]: 71 nM
inhibition at 1 h, 10 µM (Sodium channel site 2): 50%

C/C(=N\Nc1nc2ccccc2o1)c1ccccn1
Activity [4]: Active
EC50 (TOV112D [5]): 6 nM
Activity (NCI-H460): inactive
inhibition at 10 µM (hERG (KCNH2)): 21%
inhibition at 2 h, 10 µM [6]: 21%
inhibition at 2 h, 10 µM (Mu-type opioid receptor): 2%
Activity (NCI-H1299 [11]): inactive
inhibition at 1 h, 10 µM (Sodium channel site 2): 12%

C/C(=N\NC(=O)N1CCC1)c1ccccn1
Activity [4]: inactive
EC50 (TOV112D [5]): > 10000 nM

C/C(=N\NC(=S)N1CCC1)c1ccccc1
Ratio (NCI-H1299 [3]): 0.9
Activity [4]: inactive
Kd [10]: Not Active

C/C(=N\Nc1nc2ccccc2s1)c1ccccn1
inhibition in vivo at 5 mg/kg (TOV112D [12]): 72%
Activity [4]: Active
EC50 (TOV112D [5]): 55 nM
Activity (NCI-H460): inactive
inhibition at 10 µM (hERG (KCNH2)): 19%
inhibition at 2 h, 10 µM [6]: 101%
inhibition at 1 h, 10 µM [7]: 96%
Activity [13]: Non-Toxic
inhibition at 2 h, 10 µM (Mu-type opioid receptor): 13%
TGI (MDA-MB-468): inactive
Activity (NCI-H1299 [11]): inactive
inhibition at 1 h, 10 µM (Sodium channel site 2): 101%

CC(C)(C)/C(=N\NC(=S)N1CCC1)c1ccccn1
Ratio (NCI-H1299 [3]): 0.7
Activity [4]: inactive
Kd [10]: Not Active

C/C(=N\Nc1nc2ccccc2s1)c1cc(OCCN2CCN(C)CC2)ccn1
Ratio (NCI-H1299 [3]): 0.9
Activity [4]: inactive
Kd [8]: 20 nM

C/C(=N\Nc1nc2ccccc2n1C)c1ncccn1
Ratio (NCI-H1299 [3]): 1.6
Activity [4]: inactive
inhibition at 10 µM (hERG (KCNH2)): 77%
inhibition at 2 h, 10 µM [6]: -2%
inhibition at 1 h, 10 µM [7]: 11%
inhibition at 2 h, 10 µM (Mu-type opioid receptor): 41%
Kd [8]: 54 nM
inhibition at 1 h, 10 µM (Sodium channel site 2): 12%

O=C(O)CN(CC(=O)O)CC(=O)O [NITRILOTRIACETIC ACID]
Kd ([10]; read-out: Kd): 17 nM

C/C(=N\NC(=S)N1CCC1)c1cccc(C)n1
Activity [4]: Active
EC50 (TOV112D [5]): 132 nM
Kd ([10]; read-out: Kd): 48.3 nM

C/C(=N\Nc1ccc2ccccc2n1)c1ccccn1
Activity [4]: Active
EC50 (TOV112D [5]): 141 nM

C/C(=N\NC(=S)N1CCC1)c1cnccn1
Ratio EC50 [1]: 4.5
Ratio (NCI-H1299 [3]): 2
Activity [4]: Active
Kd ([10]; read-out: Kd): 99.4 nM

C/C(=N\Nc1nc2ccccc2n1CCN1CCCC1)c1ccccn1
inhibition in vivo at 5.73 mg/kg (TOV112D [2]): 47%
Activity [4]: Active
inhibition at 10 µM (hERG (KCNH2)): 88%
inhibition at 2 h, 10 µM [6]: 101%
inhibition at 1 h, 10 µM [7]: 96%
Kd [8]: 22 nM
inhibition at 1 h, 10 µM (Sodium channel site 2): 101%

C/C(=N\Nc1nc2ccccc2s1)c1ncccn1
Ratio (NCI-H1299 [3]): 1.2
Activity [4]: inactive
inhibition at 10 µM (hERG (KCNH2)): -2%
inhibition at 2 h, 10 µM [6]: 84%
inhibition at 1 h, 10 µM [7]: 3%
inhibition at 2 h, 10 µM (Mu-type opioid receptor): 4%
Kd [8]: 79 nM
inhibition at 1 h, 10 µM (Sodium channel site 2): 2%

C/C(=N\NC(=S)N1CCC1)c1ncccc1C
Activity [4]: inactive
